Assay results as given in article PMC6437812 (ChemistryOpen, 2019).

Tests used:
HER2 = assay: Western blot of Hsp90 client protein HER2 in SK-BR-3 cells; assay type: cell-based, human; conditions: 20 μM, 12 h
How it was run: (§1)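 SK‐BR‐3 cells (DMEM, 10 % FBS) were exposed to test compound at 20 μM for 12 h, washed in ice-cold PBS and lysed in SDS sample buffer. Equal lysate amounts went through SDS‐PAGE and PVDF transfer, with blocking in 5 % milk/TBST pH 7.6. Primary antibodies were applied overnight at 4 °C and secondary antibodies 2 h at room temperature. Detection was by ECL.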

Hsp72 = assay: Western blot of Hsp72; assay type: cell-based, human; conditions: SK-BR-3 cells, 20 μM, 12 h
How it was run: as §1

[1] = test system: A549 and SK-BR-3 cell lines; assay: Autophagy observed under the microscope; assay type: cell-based, human; conditions: 10 μM
[2] = target: recombinant human full-length Hsp90α (Homo sapiens, UniProt P07900); assay: FP assay, competition with FITC-GM; assay type: binding
[3] = test system: breast cancer SK-BR-3 cell line; assay: SRB anti-proliferative assay, SK-BR-3; assay type: cell-based; conditions: Homo sapiens, SK-BR-3, 120 h, read-out: SK-BR-3 (IC50±SD, μM) for 120 h
How it was run: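 Cells from ATCC, grown in DMEM with 10 % FBS at 37 °C and 5 % CO2. Seeded in 96-well plates overnight, then exposed to increasing concentrations in triplicate for 72 h, or for a prolonged 120 h. Growth was read by sulforhodamine B staining at OD 510 nm. IC50 came from curve fitting.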

With `NNc1nc(NCc2ccccc2)nc(Nc2ccc(Br)cc2)n1` [Compound A22] the “expression of HER2” value (HER2) was “obviously reduced”.
In the case of `COC1=C2C[C@@H](C)C[C@H](OC)[C@H](O)[C@@H](C)/C=C(\C)[C@H](OC(N)=O)[C@@H](OC)/C=C\C=C(/C)C(=O)NC(=CC1=O)C2=O` [GM, geldanamycin], the “induction of Hsp72” value (Hsp72) is reported as “induced”.
In the case of `Brc1ccc(Nc2nc(N/N=C\c3c[nH]c4ccccc34)nc(Nc3ccccc3)n2)cc1` [Compound A16], the “expression of HER2” value (HER2) is reported as “obviously reduced”.
In the case of `Cc1cc(C)n(-c2nc(NN=Cc3c[nH]c4ccccc34)nc(Nc3ccc(Br)cc3)n2)n1` [Compound A1, 4‐(2‐((1H‐indol‐3‐yl)methylene)hydrazinyl)‐N‐(4‐bromophenyl)‐6‐(3,5‐dimethyl‐1H‐pyrazol‐1‐yl)‐1,3,5‐triazin‐2‐amine], the induction of autophagy [1] is reported as “little autophagy was induced”, the “competition with FITC-GM for binding to Hsp90α” value [2] is reported as “failed to compete” and the IC50 [3] is reported as 10.8 ± 1.3 µM. The “expression of HER2” value (HER2) was “obviously reduced”.
In the case of `CCCNc1nc(NCCC)nc(Nc2ccc(Br)cc2)n1` [Compound A24], the “expression of HER2” value (HER2) is reported as “obviously reduced”.
With `Brc1ccc(Nc2nc(NCc3ccccc3)nc(NCc3ccccc3)n2)cc1` [Compound A25] the “expression of HER2” value (HER2) was “obviously reduced”.
With `NNc1nc(Nc2ccccc2)nc(Nc2ccc(Br)cc2)n1` [Compound A20] the “expression of HER2” value (HER2) was “obviously reduced”.
